Experimental data reported in paper PMC7188312 (Nature, 2019).
pKd: −log10 of the molar value. ≈ marks a conversion by molar mass, not a printed value.

How the values were obtained:
[1] = system: E. coli; details: cited from earlier work
[2] = system: K. pneumoniae; details: cited from earlier work
[3] = system: Bacteroides caccae KLE 2423; assay: MIC, microbroth dilution, anaerobic; type: cell-based; details: KLE2423
[4] = system: Salmonella Typhimurium LT2 ATCC 19585; assay: MIC, microbroth dilution, anaerobic; type: cell-based; details: Salmonella enterica, ATCC19585|TYPHIMURIUM
[5] = system: Haemophilus parainfluenzae KLE 2367; assay: MIC, microbroth dilution, anaerobic; type: cell-based; details: KLE2367
[6] = system: Acinetobacter baumannii ATCC 17978; assay: MIC, microbroth dilution; type: cell-based; details: ATCC17978
[7] = system: E. coli AR350 (mcr-1); assay: MIC, microbroth dilution; type: cell-based; details: Escherichia coli
[8] = system: Klebsiella pneumoniae ATCC 700603; assay: MIC, microbroth dilution; type: cell-based
[9] = system: Proteus mirabilis KLE 2600; assay: MIC, microbroth dilution, anaerobic; type: cell-based; details: KLE2600
[10] = Cytotoxicity, microplate Alamar Blue assay; type: cell-based; details: human
Summary of the method: (§1)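 FaDu, HepG2 and HEK293-RFP cells were grown in Eagle's MEM with 10% FBS at 37°C, 5% CO2. Cells were seeded in exponential growth, and after 24 h the medium was replaced with fresh medium holding 2-fold serial dilutions of test compound made in water. After 72 h, resazurin was added to a final 0.15 mM. […] was read 3 h later. Biological replicates.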

[11] = Cytotoxicity, microplate Alamar Blue assay; type: cell-based; details: human, HepG2 liver hepatocellular carcinoma cells (ATCC HB-8065)
Summary of the method: as §1

[12] = system: Mycobacterium tuberculosis mc^26020; assay: MIC, resazurin; type: cell-based
[13] = system: K. pneumoniae clinical isolates; assay: microbe, parasite or virus in culture; type: cell-based; details: Klebsiella pneumoniae, K. pneumoniae ESBL JMI 1052654
[14] = system: Enterobacter cloacae ATCC 13047; assay: MIC, microbroth dilution, anaerobic; type: cell-based; details: ATCC13047
[15] = system: Pseudomonas aeruginosa PAO1; assay: MIC, microbroth dilution; type: cell-based
[16] = system: Faecalibacterium prausnitzii KLE 2243; assay: MIC, microbroth dilution, anaerobic; type: cell-based; details: KLE2243
[17] = Cytotoxicity, microplate Alamar Blue assay; type: cell-based; details: human, FaDu pharynx squamous cell carcinoma cells (ATCC HTB-43)
Summary of the method: as §1

[18] = system: E. coli clinical isolates; assay: microbe, parasite or virus in culture; type: cell-based; details: Escherichia coli, E. coli ESBL JMI 1043856
[19] = system: Bacteroides xylanisolvens KLE 2253; assay: MIC, microbroth dilution, anaerobic; type: cell-based; details: KLE2253
[20] = system: Stenotrophomonas maltophilia KLE 11416; assay: MIC, microbroth dilution, anaerobic; type: cell-based; details: KLE11416
[21] = system: Bacteroides fragilis ATCC 25285; assay: MIC, microbroth dilution, anaerobic; type: cell-based; details: ATCC25285
[22] = system: P. aeruginosa pmrB 523C>T; assay: MIC, microbroth dilution; type: cell-based; details: Pseudomonas aeruginosa
[23] = target: WT BAM (BamA of BAM) (Escherichia coli, UniProt P0A940); assay: Isothermal Titration Calorimetry; type: binding, E. coli; details: same concentration range as darobactin
Summary of the method: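 BAM was expressed with 0.5 mM IPTG for 3 h, extracted from membranes in DDM and Ni-NTA purified. ITC ran at 25°C in duplicate: 20 μM BAM in 1xPBS with 0.05% DDM in the cell, 200 μM ligand in the syringe, 20 injections 300 s apart, stirring at 300 rpm. Ligand-into-buffer heats were measured as a control. Data were fitted to an independent binding model.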

[24] = target: BAM complex, wild type (Escherichia coli, UniProt P0A940); assay: BAM folding assay; type: biochemical, E. coli; details: WT BAM-nanodiscs, increasing concentrations
[25] = target: BAM complex (BamABCDE), wild type (E. coli) (UniProt P0A940); assay: ITC
[26] = system: E. coli MG1655; assay: LPS binding assay; type: cell-based; details: LPS from E. coli O55:B5, 0.5–100 μg ml^−1
Summary of the method: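 Microbroth dilution: E. coli MG1655 at OD600 0.001 in cation-adjusted MHIIB was added to wells holding purified E. coli O55:B5 LPS (0.5–100 μg ml−1) plus serially diluted test compound or polymyxin B. Plates were incubated overnight at 37°C. The growth-inhibiting concentration was read by eye, with and without LPS.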

Compound: NC(N)=NC(=O)CC(Nc1nc(N=C(N)N)nc(NC2CCC(NC(=O)Cn3nnc(-c4ccc(F)cc4)n3)CC2)n1)C1CC1 (centres unmarked) [MRL-494]
- MIC [1]: 15 µg/mL (≈ 24.1 µM)
- MIC [2]: 62 µg/mL (≈ 99.6 µM)

Compound: CC1(C)S[C@@H]2[C@H](NC(=O)[C@H](N)c3ccccc3)C(=O)N2[C@H]1C(=O)O [ampicillin]
- MIC [3]: 2 µg/mL (≈ 5.72 µM)
- MIC [4]: 2 µg/mL (≈ 5.72 µM)
- MIC [5]: 128 µg/mL (≈ 366 µM)
- MIC [6]: 64 µg/mL (≈ 183 µM)
- MIC [7]: > 128 µg/mL
- MIC ([8]; ATCC700603): 128 µg/mL (≈ 366 µM)
- MIC ([8]; ATCC700603, K. pneumoniae ATCC700603 (SHV-18)): > 128 µg/mL
- MIC [9]: > 128 µg/mL
- IC50 at 72 h [10]: > 128 µg/mL
- IC50 at 72 h [11]: > 128 µg/mL
- MIC [12]: 16 µg/mL (≈ 45.8 µM)
- MIC [13]: > 128 µg/mL
- MIC [14]: > 128 µg/mL
- MIC [15]: > 128 µg/mL
- MIC [16]: 64 µg/mL (≈ 183 µM)
- IC50 at 72 h [17]: > 128 µg/mL
- MIC [18]: > 128 µg/mL
- MIC [19]: 1 µg/mL (≈ 2.86 µM)
- MIC [20]: > 128 µg/mL
- MIC [21]: 128 µg/mL (≈ 366 µM)
- MIC [22]: > 128 µg/mL

Compound: WNWSKSF
- binding to BAM by ITC [23]: no binding
- inhibition of BAM-ND activity [24]: only minimal effects
- inhibition of BAM-ND activity ([24]; listed as linear peptide): no inhibitory activity

Compound: darobactin (peptide)
- pKd [25]: 5.92
- dH [25]: -25 kcal/mol

Compound: polymyxin B
- effect of added purified LPS on antibiotic activity (MIC) [26]: antagonized polymyxin activity
